# Screening data as filed in PubChem BioAssay.
# A selection: hits, their analogues and other compounds. The true share with any hit is near 3.1%.
# miR-122 sensor = inhibitors of miR-122 in Huh7 cells. Huh7 miR-122 Renilla luciferase sensor, 48 h; neutral wells = 0, positive control = 100. activation (reporter increase), % at 12.5 µM. 0.3% of 340,000 active. AID 602342;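 active = mean replicate activation score at least 90 and every replicate individually at or above 90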;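 also: higher luciferase means less miR-122 activity so hits act as miR-122 inhibitors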
# DENV2 CPE = inhibitors of DENV2 cytopathic effect. DENV2-infected cells, cytopathic effect rescue, plate reader. CPE inhibition, % at 9.99 µM. 1.7% of 350,000 active. AID 651640; in the data active = CPE inhibition above about 20%, passing the limit was not always enough; tested in BHK-21 cells;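 also: 0% = median of neutral control wells and 100% = median of positive control wells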
# Cneo AK release = Cryptococcus neoformans lysis via adenylate kinase release | lysis activity, % at 15 µM | 0.2% of 360,000 active | AID 651654 | C. neoformans lysis, adenylate kinase release luminescence, 4 h; normalised: neutral wells 0, clomiphene wells 100;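 active = mean lysis activity across replicates of at least 80%, whatever share of replicates individually reach that level; inactive = mean lysis activity below 80%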
#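 Material: C. neoformans cells | Amount: Yeast cell density of 5 × 10^6 cells/mL | Medium: Fresh YPD growth medium | Dosing: Single dose | Times: Static 4 h at 37 °C with compound, 1 h detection | Detection: AK luminescence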
# Ecoli rRNA inh = selective bacterial rRNA inhibition in E. coli; 1.6% of 350,000 active; AID 720706; GFP signal change (wild-type ribosome), % (concentration not given with the values); E. coli WT GFP vs humanized-ribosome RFP mutants, fluorescence, 24 h; active compounds read low; DMSO median 0, no signal -100;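 active = significant combined selectivity score with lowered wild-type GFP, culture density cut under 30%, mutant RFP and density less affected; inactive = any of these conditions unmet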
# E-selectin induc = induces E-selectin expression in human endothelial cells | 0.37% of 260,000 active | activation, % at 7.58 µM | AID 686992 | P16581 | HUVEC E-selectin immunofluorescence imaging; normalized: neutral wells 0, TNF-alpha wells 100;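 active = mean E-selectin-positive cell signal at least 10% of the positive control, reached in at least 60% of replicates, without over 20% cell loss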
#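 material = human umbilical vein endothelial cells (HUVEC), E-selectin induction | quantity = 3,000 cells/well | medium = EGM-2 growth medium on 0.1% gelatin-coated wells | technique = immunofluorescence imaging | read-out basis = % PE-positive cells | control set = TNF-alpha positive control, DMSO neutral control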
# Numbers without * were called inactive; ? = inconclusive; nt = not tested or not shown; [ ] = dose if it differs, or a comment.
SMILES,miR-122 sensor,DENV2 CPE,Cneo AK release,Ecoli rRNA inh,E-selectin induc
CN(C)C(=O)c1cccc(-c2ccc3c(c2)[C@@H]2[C@@H](CCN2C(=O)Cc2ccccc2)[C@H](CO)N3)c1,-6[16.7 µM],9,-1,-5,0
O=C1CCCc2c1nc(-c1ccc(F)cc1)n2O,nt,7,nt,4,0
O=C(COc1ccc(F)cc1)Nc1ccc2c(c1)OCCO2,nt,102*,-6,-7,-2
C[C@@H]1CN([C@@H](C)CO)C(=O)Cc2cc(NC(=O)CCCCCC(=O)Nc3ccccc3N)ccc2O[C@@H]1CN(C)Cc1ccc2c(c1)OCO2,5[16.7 µM],60*,-4,-5,-3
Cc1ccccc1-c1ccc([C@@H]2[C@@H](CO)N3C(=O)CN(C(=O)c4cccnc4)C[C@@H]23)cc1,nt,nt,nt,-1,nt
CSc1ccc2c(c1)C(N1CCN(C)CC1)Cc1ccc(F)cc1S2 (stereo not drawn),-3,?,3,-48*,0
COc1ccc(C(CC(=O)c2ccc(C)cc2)Sc2ccccc2N)cc1 (stereo not drawn),3,-5,-6,1,1
O=C(Nc1ccc(S(=O)(=O)Nc2nccs2)cc1)c1cnc(Cl)c(Cl)c1,nt,-2,nt,-29*,0
CO[C@@H]1CN(C)C(=O)c2ccc(NC(=O)C3CCC3)cc2OC[C@H](C)N(C(=O)CN(C)C)C[C@@H]1C,-5[16.7 µM],nt,-2,1,0
CO[C@H]1CN(C)C(=O)c2cc(NC(=O)c3ccc4c(c3)OCO4)ccc2OC[C@H](C)N(CC2CC2)C[C@@H]1C,nt,-2,1,0,0
Cc1cc(NC(=O)Cn2c(=O)oc3ccc(Cl)cc32)no1,7,45*,-1,9,0
O=C(CN1CCOCC1)NCC[C@@H]1CC[C@@H](NC(=O)Nc2ccc(F)cc2)[C@@H](CO)O1,nt,24*,0,0,0
Cc1ccc(S(=O)(=O)Nc2cccc3c2O[C@@H](CN(C)C(=O)NC(C)C)[C@@H](C)CN([C@H](C)CO)C3=O)cc1,-3[16.7 µM],43*,0,1,1
N#C[C@@H]1[C@H](c2ccccc2)[C@@H](CO)N1C(=O)Cc1ccccc1,nt,10,0,-1,1
O=C(C1CC1)N1CC(=O)N2[C@H](CO)[C@H](c3ccc(-c4ccccc4F)cc3)[C@H]2C1,nt,7,nt,3,0
C[C@@H]1CN([C@H](C)CO)C(=O)c2cc(C#CC3CC3)cnc2O[C@H]1CN(C)C(=O)C1CCCCC1,-5[16.7 µM],nt,nt,2,0
O=C(NCCN1CCCC1=O)Nc1ccccc1,-7,nt,0,nt,nt
CCOc1cc(N2CCOCC2)c(OCC)cc1NC(=O)c1ccc(S(=O)(=O)N2CC(C)OC(C)C2)cc1 (stereo not drawn),nt,0,-6,4,131*
C[C@H]1CN([C@@H](C)CO)C(=O)c2cc(/C=C/c3ccccc3)cnc2O[C@H]1CN(C)S(C)(=O)=O,3[16.7 µM],17,19,0,-2
Cc1ccc2c(Cl)c(C)c(N3CCCC3)nc2n1,-1,-6,29,-36*,-1
O=C(Nc1ccccc1)N1C[C@H]2[C@@H](c3ccccc31)[C@H](CO)N2Cc1ccccc1Cl,7[16.7 µM],-12,-3,-5,0
CC(C)[C@H]1C(=O)N[C@@H](c2ccc3c(c2)OCO3)CC=CC[C@@H](C)Oc2ccccc2C(=O)N1C (mixture of isomers),nt,nt,nt,-2,nt
COc1ccccc1-c1cn(CC[C@@H]2CC[C@@H](NC(=O)NC(C)C)[C@H](CO)O2)nn1,nt,-4,-4,-1,1
COc1ccc(S(=O)(=O)Nc2ccc3c(c2)C(=O)N([C@H](C)CO)C[C@@H](C)[C@@H](CN(C)S(C)(=O)=O)OCCCC[C@@H](C)O3)cc1,-7[16.7 µM],49*,-2,0,0
Cc1cn2c(N)c(C=C3C=C(Cl)C(=O)C(Cl)=C3)c(=O)nc2s1,nt,16,nt,18,142*
C[C@@H]1CN([C@H](C)CO)C(=O)Cc2cc(NC(=O)Nc3ccc(F)cc3)ccc2O[C@@H]1CN(C)S(=O)(=O)c1ccc(Cl)cc1,-7[16.7 µM],-6,2,1,35*
